# Screens as filed in PubChem BioAssay.
# This is a sample that favours compounds with a hit; in the whole collection about 3.7% have one here.
# DENV2 CPE rescue – protects cells from dengue virus 2 cytopathic effect; DENV2-infected cells, cytopathic effect rescue, plate reader; CPE inhibition, % at 9.99 µM; actives 1.7% (n = 350,000); AID 651640; in the data active means CPE inhibition above about 20%, passing the limit was not always enough; inconclusive means no clear call, values can overlap the other calls; tested in BHK-21 cells;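 further: 0% = median of neutral control wells and 100% = median of positive control wells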
# ERAP1 HTS inh – inhibitors of human ERAP1 aminopeptidase. inhibition, % at 10.7 µM. actives 0.15% (n = 340,000). recombinant ERAP1, Leu-AMC fluorescence, 60 min. Q9NZ08. AID 652197;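 active means mean replicate inhibition of at least 30%, or all replicates individually reaching that 30% level; inactive means mean below 30% and not every replicate reaching it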;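 further: 0% = neutral control wells and 100% = L-leucinethiol positive control wells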
# Target sequence (Q9NZ08 whole entry, looked up): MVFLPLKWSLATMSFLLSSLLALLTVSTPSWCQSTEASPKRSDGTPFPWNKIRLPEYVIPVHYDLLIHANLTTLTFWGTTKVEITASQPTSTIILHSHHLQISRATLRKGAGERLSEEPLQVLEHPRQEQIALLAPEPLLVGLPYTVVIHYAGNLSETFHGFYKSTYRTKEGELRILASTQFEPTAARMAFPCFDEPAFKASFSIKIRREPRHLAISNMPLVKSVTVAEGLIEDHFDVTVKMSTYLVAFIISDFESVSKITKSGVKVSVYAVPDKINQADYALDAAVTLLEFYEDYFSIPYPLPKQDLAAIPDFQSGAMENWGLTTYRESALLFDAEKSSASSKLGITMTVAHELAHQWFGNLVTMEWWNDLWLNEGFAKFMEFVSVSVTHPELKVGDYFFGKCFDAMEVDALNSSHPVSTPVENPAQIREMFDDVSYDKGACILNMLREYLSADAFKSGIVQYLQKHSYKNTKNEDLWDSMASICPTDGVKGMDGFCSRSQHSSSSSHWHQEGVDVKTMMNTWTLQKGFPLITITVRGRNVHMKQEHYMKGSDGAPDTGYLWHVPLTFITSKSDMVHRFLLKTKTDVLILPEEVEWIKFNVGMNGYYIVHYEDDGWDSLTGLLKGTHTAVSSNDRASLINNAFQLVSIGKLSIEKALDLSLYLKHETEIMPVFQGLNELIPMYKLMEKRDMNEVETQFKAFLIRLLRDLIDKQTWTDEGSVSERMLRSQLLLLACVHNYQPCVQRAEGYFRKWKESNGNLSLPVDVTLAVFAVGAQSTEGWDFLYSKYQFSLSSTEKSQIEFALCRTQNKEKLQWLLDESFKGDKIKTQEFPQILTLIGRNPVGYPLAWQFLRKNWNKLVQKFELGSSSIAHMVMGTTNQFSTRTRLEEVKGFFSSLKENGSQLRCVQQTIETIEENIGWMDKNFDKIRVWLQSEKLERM
# CFTR F508del cor – CFTR F508del correction in bronchial cells. CFBE cells, YFP halide quenching; stimulated with forskolin plus potentiator P3; % fluorescence drop versus neutral controls. activity (quench increase), % at 7.58 µM. actives 0.36% (n = 350,000). AID 720511;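 active means mean added fluorescence quench of at least 8% versus neutral control, with both replicates also reaching 8%; inconclusive means only one of the mean or replicate conditions met; inactive means mean below 8% and not both replicates reaching 8%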;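 further: cells transiently co-express mutant CFTR-F508del with the halide-sensitive YFP; corrector assay measuring rescue of mutant channel to the surface after 24 h compound exposure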
# FGF22 binding – binders of recombinant human FGF22 by thermal shift. SYPRO orange fluorescence; percent of sucrose octasulfate shift, DMSO zero. activity (Tm shift, normalised), % at 9.99 µM. AID 651658. actives 1.5% (n = 340,000);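 active means mean Tm shift, scaled 0 neutral to 100 positive control, at about 1.3% or above, every replicate too, limit read from the data; inconclusive means no clear call, values can overlap the other calls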
# E-sel inducer – E-selectin induction on HUVECs. actives 0.37% (n = 260,000). AID 686992. P16581. HUVEC E-selectin immunofluorescence imaging; normalized: neutral wells 0, TNF-alpha wells 100. activation, % at 7.58 µM;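 active means mean E-selectin-positive cell signal at least 10% of the positive control, reached in at least 60% of replicates, without over 20% cell loss; inconclusive means no rule given, readout overlaps actives, possibly toxicity-flagged; inactive means the rest, including those meeting only one limit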
#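 assay system = HUVEC, human umbilical vein endothelial cells | input = 3,000 HUVEC seeded per well | medium = EGM-2 growth medium on 0.1% gelatin-coated wells | dosing = one compound dose added by pin transfer | signal = immunofluorescence imaging | read-out basis = % PE-positive cells | control set = TNF-alpha, DMSO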
# Active calls of the source: *; ? = inconclusive; . = no result shown.
SMILES,DENV2 CPE rescue,ERAP1 HTS inh,CFTR F508del cor,FGF22 binding,E-sel inducer
COCCNC(=O)COc1ccc(C)cc1C(=O)c1cc(C#N)c(=O)n(C2CC2)c1,-5.7,-3.0,-0.4,44.4*,.
Cc1cc(C(=O)CN2C(=O)C(=O)N(CC(C)C)C2=O)c(C)n1-c1ccccc1F,-15.8,5.3,1.1,43.1*,.
Cc1noc(C)c1NC(=O)N(C)C[C@H]1Oc2ccc(NS(=O)(=O)c3cccs3)cc2C(=O)N([C@@H](C)CO)C[C@@H]1C,38.5*,1.2,-1.0,0.0,-2.8
COc1ccc(N(CC(=O)Nc2c(C)cccc2C)S(=O)(=O)c2ccccc2[N+](=O)[O-])c(OC)c1,-1.8,1.7,-1.6,43.4*,.
Cc1cc(C)cc(N(CC(=O)NCc2ccco2)S(=O)(=O)c2c(C)noc2C)c1,41.0*,.,-3.5,-0.5,.
Cc1cccc(C)c1NC(=O)C1(C)CSCC(=O)N1Cc1cccc(C(F)(F)F)c1 (stereo not drawn),34.1*,2.3,-0.5,0.0,0.3
COc1ccc(N2C(=O)C(CC(N)=O)N(NC(=O)c3cccc(OC)c3)C2=S)cc1 (stereo not drawn),30.8*,-0.9,0.4,0.1,8.4
COc1ccc(S(=O)(=O)Nc2cccc3c2O[C@@H](CN(C)C(=O)Nc2c(C)noc2C)[C@@H](C)CN([C@@H](C)CO)C3=O)cc1,26.3*,7.8,-0.3,0.3,-6.5
COc1cccc(C(=O)C(C#N)=C(SC)SC)c1,33.9*,-3.1,-1.1,0.2,0.1
CCC(=O)NC[C@H]1[C@H](c2ccc(-c3cccc(F)c3)cc2)[C@H](CO)N1C(=O)CC,28.8*,0.5,2.7,0.0,0.4
Cc1ccc(S(=O)(=O)N(C)C[C@H]2OCCCC[C@@H](C)Oc3ccc(NS(=O)(=O)c4ccc(Cl)cc4)cc3C(=O)N([C@@H](C)CO)C[C@@H]2C)cc1,2.5,1.0,1.5,0.1,0.3
C[C@H]1CN([C@@H](C)CO)C(=O)c2cc(C#CCN(C)C)cnc2O[C@@H]1CN(C)C(=O)c1ccc(F)cc1,-0.8,1.6,0.8,0.7,0.3
COc1ccc2c3c(n(C)c2c1)[C@H](CO)N(Cc1ccccc1OC)CC31CCN(CC2CCOCC2)CC1,-0.2,1.2,0.2,-0.2,0.1
O=C(Cc1ccccn1)NCC[C@H]1CC[C@@H](NC(=O)c2ccccc2F)[C@@H](CO)O1,40.2*,9.8,0.5,0.7,-0.4
COc1ccc(NC(=O)Nc2cccc3c2O[C@@H](CN(C)Cc2ccc4c(c2)OCO4)[C@H](C)CN([C@H](C)CO)C3=O)cc1,6.2,5.1,1.5,.,1.2
COC(=O)C1=C(C)N(Cc2ccc(C(F)(F)F)cc2)C(=NCc2ccccc2)NC1c1cccc(F)c1 (stereo not drawn),-11.1,-1.8,0.5,43.9*,-0.3
CO[C@@H]1CN(C)C(=O)c2ccc(NC(=O)C3CC3)cc2OC[C@@H](C)N(CCc2ccccc2)C[C@H]1C,2.6,-3.4,1.7,-0.6,0.1
Cc1noc(C)c1S(=O)(=O)Nc1ccc2c(c1)C(=O)N([C@@H](C)CO)C[C@@H](C)[C@H](CN(C)C(=O)CCCN(C)C)OCCCC[C@H](C)O2,.,.,4.8,0.0,-0.1
CN1C[C@@H]2[C@H](c3ccccc31)[C@@H](CO)N2C(=O)C1CCCC1,8.8,.,0.2,.,-0.1
CNC[C@H]1Oc2ccc(NS(=O)(=O)c3ccccc3)cc2C(=O)N([C@@H](C)CO)C[C@@H]1C,-9.9,-1.5,-4.1,0.0,.
CCN(CC)C(=O)C1=C(C)N(Cc2ccccc2)C(=O)C(CC(=O)NCCCCc2ccccc2)C1 (stereo not drawn),-10.4,-2.4,-4.0,43.1*,0.1
CC(=O)Nc1cccc(Nc2nc(-c3ccccc3F)nc3ccccc23)c1,1.3,10.3,.,43.1*,.
C[C@H](CO)N1C[C@H](C)[C@@H](CN(C)C(=O)CN(C)C)Oc2ncc(-c3ccccc3F)cc2C1=O,11.4,-0.2,-2.7,-0.7,0.2
O=C(Nc1cc(Br)ccc1C(=O)NCc1cccc(O)c1)c1ccccc1,-3.4,-0.1,-0.5,0.0,.
CC(C)c1cn(CC[C@H]2CC[C@H](NS(=O)(=O)c3ccccc3)[C@@H](CO)O2)nn1,-0.1,-2.4,-1.5,0.1,-0.1
